Most compounds without a hit are left out; they make up all but 3.1% or so of the library.
PAFAH1B3 FP inh – blocks human PAF acetylhydrolase 1B catalytic subunit 3; inhibition, % at 3.39 µM; hit rate 0.28% among 340,000; recombinant PAFAH1B3, FP-rhodamine probe, fluorescence polarization; AID 492972; Q15102;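 active means inhibition above the screen-wide average of all tested compounds plus 3 SD, cut at about 25% in these data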;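 further: 0% = enzyme with DMSO only and 100% = wells lacking PAFAH1B3 protein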
pPAFAH inh – inhibitors of human plasma PAF acetylhydrolase (pPAFAH). hit rate 1.5% among 330,000. recombinant pPAFAH, FP-rhodamine probe fluorescence polarization. AID 463082. inhibition, % at 3.39 µM;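 active means inhibition above the mean inhibition across the screen plus 3 SD, cut at about 25% in these data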;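 further: inhibitors block binding of the rhodamine activity-based probe so polarization drops; 0% = enzyme with DMSO and 100% = wells lacking pPAFAH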
Target sequence (Q13093 whole entry, looked up): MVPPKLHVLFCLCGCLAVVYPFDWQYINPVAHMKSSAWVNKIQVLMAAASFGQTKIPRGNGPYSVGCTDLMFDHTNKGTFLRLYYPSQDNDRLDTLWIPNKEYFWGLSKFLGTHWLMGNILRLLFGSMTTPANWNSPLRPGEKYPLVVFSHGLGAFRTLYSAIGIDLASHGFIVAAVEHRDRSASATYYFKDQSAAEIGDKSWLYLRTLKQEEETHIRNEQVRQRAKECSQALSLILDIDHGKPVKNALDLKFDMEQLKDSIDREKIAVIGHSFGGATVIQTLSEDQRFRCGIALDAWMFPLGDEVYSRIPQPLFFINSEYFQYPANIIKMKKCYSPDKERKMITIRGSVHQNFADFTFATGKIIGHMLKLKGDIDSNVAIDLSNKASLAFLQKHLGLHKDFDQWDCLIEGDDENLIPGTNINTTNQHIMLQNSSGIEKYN
PAFAH2 FP inh – PAFAH2 (human) inhibition; inhibition, % at 3.39 µM; hit rate 0.99% among 340,000; recombinant PAFAH2, FP-rhodamine activity probe, fluorescence polarization; Q99487; AID 492956;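 active means inhibition above the mean over all tested compounds plus 3 SD, cut at about 30% in these data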;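 further: inhibitors block probe labeling of enzyme so polarization drops; 0% = enzyme with DMSO and 100% = wells lacking PAFAH2 protein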
PAFAH1B2 FP inh – inhibitors of human PAFAH1B2; inhibition, % at 3.39 µM; recombinant PAFAH1B2, FP-rhodamine activity probe, fluorescence polarization; hit rate 1.2% among 340,000; AID 492953;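 active means inhibition above the mean of all tested compounds plus 3 SD, cut at about 24% in these data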;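 further: 0% = enzyme with DMSO and 100% = wells lacking PAFAH1B2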
Apaf-1 inh – blocks human Apaf-1 apoptosome activity | reconstituted apoptosome caspase-3 activity, DEVD-Rh110 fluorescence | inhibition, % at 20 µM | hit rate 0.71% among 330,000; active means inhibition of at least 40% at 20 µM;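 further: plate controls were DMSO wells for no effect and DEVD-CHO caspase inhibitor wells for full effect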
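Material: reconstituted apoptosome with Apaf-1, cytochrome c, caspase-9, procaspase-3, dATP; medium: pH 7.5 Hepes buffer with CHAPS, BSA, DTT; also added: cytochrome c and DEVD-Rh110 substrate; timing: 30 min plus 50 min, RT; signal: Rh110 fluorescence intensity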
The depositor's hits bear a star; x = no result given.

SMILES	PAFAH1B3 FP inh	pPAFAH inh	PAFAH2 FP inh	PAFAH1B2 FP inh	Apaf-1 inh
Cc1[nH][nH]c(=O)c1C(c1ccc(-c2ccc(C(=O)O)cc2)o1)c1c(C)[nH][nH]c1=O	17	x	1	5	x
O=C(CCN1C(=O)c2ccccc2S1(=O)=O)Nc1cccc(F)c1	2	1	-6	2	1
CC1CC(=O)C(C(C2=C(O)CC(C)CC2=O)c2ccccc2)=C(O)C1 (configuration not stated)	4	x	-7	-1	x
O=C(COC(=O)[C@H](Cc1ccccc1)NC(=O)c1cccs1)Nc1ccccc1C(F)(F)F	2	0	5	6	7
Cc1ccc(C)c2[nH]c(=O)c(C(c3nnnn3Cc3ccccc3)N3CCc4ccccc4C3)cc12 (configuration not stated)	17	5	5	11	67*
COc1ccc(CCNc2oc(COc3ccc(Br)cc3)nc2C#N)cc1OC	13	1	-1	28*	4
CCOc1ccc(NS(=O)(=O)c2ccc(C(=O)N3CCCC3)cc2)cc1	4	25*	-5	1	6
O=C(CCCNC(=O)c1ccc(Cl)cc1)Nc1ccc(F)c(S(=O)(=O)N2CCOCC2)c1	5	0	2	4	5
CCCC[C@@H]1CNCCN1CCc1cccc2ccccc12	0	8	9	5	14
CCOC(=O)c1c(S(=O)(=O)N2CCCCC2C)c(C)n(C)c1C (configuration not stated)	9	3	6	5	-13
CCN(Cc1ccccc1)S(=O)(=O)c1ccc(C(=O)N(CCCN(C)C)c2nc3ccc(F)cc3s2)cc1	1	0	-6	1	21
COc1cc(NC(=O)c2cc(-c3ccccc3Cl)on2)cc(OC)c1OC	8	10	8	6	23
NC(=O)Cc1ccc(C(=O)CSc2nnc(-c3ccncc3)n2C2CC2)s1	3	33*	19	6	-2
COc1ccccc1NC(=O)COC(=O)/C=C/c1ccccc1[N+](=O)[O-]	8	26*	12	3	-4
C[C@H]1CCC[C@]2(C)C[C@H]3OC(=O)C(CN4CCCCCC4)[C@H]3C=C12 (some centres not stated)	2	7	19	30*	5
N#C/C(=C/c1ccc(F)cc1)S(=O)(=O)c1ccccc1	10	6	-2	10	-1
Cc1cccc(C(=O)OC(C)C(=O)Nc2ccc(S(=O)(=O)N3CCCC3)cc2)c1O (configuration not stated)	-1	-5	-2	5	11
Nc1nc(C2CCCCC2)cs1	7	-1	-1	58*	-12
COC(=O)CCC(=O)Oc1ccc(OC(=O)CCC(=O)OC)cc1	x	-5	x	x	-1
COc1ccc(OCc2cccc(C(=O)Nn3cc([N+](=O)[O-])cn3)c2)cc1	-4	4	3	29*	1
Cc1cccc(OCCOC(=O)c2ccc(F)c(S(=O)(=O)N3CCOCC3)c2)c1	2	5	9	4	10
O=C(O)c1[nH]c2ccccc2c1C(c1cc(Cl)cc([N+](=O)[O-])c1O)c1c(C(=O)O)[nH]c2ccccc12	8	13	12	62*	12
O=C1C=C(NCc2ccc(Cl)cc2)CC(c2ccco2)C1 (configuration not stated)	12	11	11	29*	5
O=C(OCC(=O)c1ccc[nH]1)c1ccccc1	-1	2	14	3	2
Cc1ccc(NS(=O)(=O)c2ccc(C(=O)NCCCN3CCCC3=O)cc2)cc1C	1	31*	6	1	2
SMILES	PAFAH1B3 FP inh	pPAFAH inh	PAFAH2 FP inh	PAFAH1B2 FP inh	Apaf-1 inh
COc1ccc(Oc2coc3cc(OC(=O)N4CCOCC4)ccc3c2=O)cc1	-4	34*	9	-4	1
Cc1ccccc1NC(=O)c1sc2nc(N3CCOCC3)c3c(c2c1N)CCCC3	4	27*	-1	3	13
Cc1noc(C)c1C(=O)NC(Cc1c[nH]c2ccccc12)C(=O)O (configuration not stated)	14	9	5	3	-4
CCCCNC(=O)O[C@@H]1C[C@H]2CCC(=O)N3CC[C@@H](C1)[C@@H]23	-3	-2	2	6	1
NC(=O)c1ccc(N=Nc2c(O)c3ccccc3[nH]c2=O)cc1	x	9	x	x	9
Cc1cc(C(=O)CSc2cccc[n+]2[O-])c(C)n1-c1ccc(OC(F)F)cc1	5	31*	5	2	-3
NC(=O)c1ccc(Oc2ccc(Cl)c3ccccc23)c([N+](=O)[O-])c1	-3	34*	1	0	7
O=C(Nc1ccc(-n2ccc(C(F)(F)F)n2)cc1)Nc1cccc(Cl)c1	-30	-26	-23	-8	13
O=C(O)c1cc(S(=O)(=O)N(Cc2ccccc2)c2ccc(Cl)cc2)ccc1Cl	3	1	-21	29*	12
CCCCN(C(=O)c1c(-c2ccccc2)noc1C)c1c(N)n(CCC)c(=O)[nH]c1=O	5	1	4	4	1
CC(NC(=O)COC(=O)c1ccc(OCC2CCCO2)cc1)c1ccccc1Cl (configuration not stated)	-1	25*	88*	1	7
O=C(COC(=O)/C=C/c1ccc(Cl)cc1)Nc1ccc2c(c1)OCCO2	-3	3	7	-4	-10
CC1CCCCN1S(=O)(=O)c1cnc(Cl)c(Br)c1 (configuration not stated)	-4	4	-5	0	9
O=C(CN(Cc1ccco1)Cc1cccs1)N1CCN(S(=O)(=O)c2cccc(F)c2)CC1	4	3	0	26*	23
Cc1cccc(/C(N)=N/OC(=O)CCCc2ccccc2)c1	5	1	-5	19	14
Cc1ccc(N(CC(N)=O)C2SC(=O)N(Cc3ccccc3)C2=O)cc1 (configuration not stated)	12	1	6	26*	-5
COc1ccc(OC)c(Nc2nc(-c3sc(NC(=O)C(C)(C)C)nc3C)cs2)c1	6	30*	15	3	11
N#Cc1c(N)[nH]c2ccc(Sc3ccccc3)cc12	14	x	7	35*	x
O=C(COC(=O)c1ccc(S(=O)(=O)N2CCCCCC2)cc1)NCc1ccc(F)cc1	13	x	5	8	6
COc1ccc(CCN2CC(C(=O)N3CCSCC3)CCC2=O)cc1 (configuration not stated)	4	3	-5	0	3
CCCc1nnc(NC(=O)C23CC4CC(CC(C4)C2)C3)s1	3	x	4	25*	18
Nc1ccc(C(=O)O)cc1	3	4	-3	5	-2
Cc1ccc(OCCSCc2nc3ccccc3[nH]2)cc1	-3	5	-3	11	-3
CCc1nnc(NC(=O)CC23CC4CC(CC(Br)(C4)C2)C3)s1	10	9	2	27*	26

Source: PubChem (several laboratories)
